The values that follow come from ChEMBL document CHEMBL1145848, “Unique high-affinity synthetic mu-opioid receptor agonists with central- and systemic-mediated analgesia” (J Med Chem, 2003).

In test [1] the target is Opioid receptors; mu & delta (Rattus norvegicus) (UniProt P33533+P33535). Description: Receptor selectivity for the delta to mu opioid receptor. It is filed as protein assay. The essentials:
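δ/μ ratio of Ki values from rat brain P2 synaptosome competition binding ([3H]DPDPE for δ, [3H]DAGO for μ; 2 h, room temperature). Ki calculated by Cheng–Prusoff.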

Test [2] concerns the target Delta-type opioid receptor (Rattus norvegicus, UniProt P33533). Description: Binding affinity for Opioid receptor delta 1 using [3H]DPDPE in rat brain P2 synaptosomal preparation. It is filed as tissue-based. The method, boiled down: (§1)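 Competition binding at equilibrium, 2 h at room temperature, on rat brain P2 synaptosomes. Nonspecific binding with 2 μM unlabeled peptide. GF/C filtration and scintillation counting. Duplicates, five to eight doses, 3–5 repeats. Ki by Cheng–Prusoff.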

In test [3] the target is Mu-type opioid receptor (Rattus norvegicus, UniProt P33535). Briefly: Binding affinity for Opioid receptor mu 1 using [3H]DAGO in rat brain P2 synaptosomal preparation. Format: tissue-based. The method, boiled down: as §1
Mu-type opioid receptor (Rattus norvegicus, UniProt P33535), sequence (P33535 whole entry): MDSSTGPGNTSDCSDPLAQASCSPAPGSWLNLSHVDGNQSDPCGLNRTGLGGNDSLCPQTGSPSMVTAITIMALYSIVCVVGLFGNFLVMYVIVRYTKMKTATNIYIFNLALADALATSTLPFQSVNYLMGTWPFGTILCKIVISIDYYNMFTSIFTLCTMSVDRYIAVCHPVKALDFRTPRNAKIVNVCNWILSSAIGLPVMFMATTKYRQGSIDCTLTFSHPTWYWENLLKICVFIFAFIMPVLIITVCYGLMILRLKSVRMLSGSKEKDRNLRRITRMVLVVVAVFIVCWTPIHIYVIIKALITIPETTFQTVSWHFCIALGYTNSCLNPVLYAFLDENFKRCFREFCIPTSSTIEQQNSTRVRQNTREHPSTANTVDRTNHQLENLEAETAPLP
Test [4] has as its target Mu-type opioid receptor (Cavia porcellus, UniProt P97266). Briefly: Opioid receptor mu 1 agonism in guinea pig ileum. Format: functional, tissue-based. The essentials: (§2)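 Isolated tissue bioassay: mouse vas deferens for δ, guinea pig ileum for μ. Field stimulation with bipolar rectangular pulses of supramaximal voltage. Inhibition of the electrically evoked twitch measured, and IC50 taken from concentration–response curves. [D-Ala2]deltorphin I (MVD) and dermorphin (GPI) were internal standards. Five to six separate assays.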

Test [5] deals with T1, Delta-type opioid receptor (Mus musculus, UniProt P32300). Briefly: Opioid receptor delta 1 agonism in mouse vas deferens. Format: functional, tissue-based. The essentials: as §2
T1 sequence (P32300 whole entry): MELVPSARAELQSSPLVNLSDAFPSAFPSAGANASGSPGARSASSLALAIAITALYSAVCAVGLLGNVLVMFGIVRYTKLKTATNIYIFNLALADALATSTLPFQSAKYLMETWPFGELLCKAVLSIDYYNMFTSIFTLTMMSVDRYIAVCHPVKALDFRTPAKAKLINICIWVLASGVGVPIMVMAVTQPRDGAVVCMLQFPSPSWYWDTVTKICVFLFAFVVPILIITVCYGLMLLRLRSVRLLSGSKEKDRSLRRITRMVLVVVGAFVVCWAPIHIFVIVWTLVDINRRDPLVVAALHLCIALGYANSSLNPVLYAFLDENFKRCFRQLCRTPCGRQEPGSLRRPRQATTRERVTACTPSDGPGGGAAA
The target of test [6] is T1, Delta-type opioid receptor. Briefly: Concentration required to double the agonist concentration to achieve the original response for Opioid receptor delta 1. Format: functional. The settings on record: read-out: pA2 (converted). The essentials: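 Antagonism reported as pA2, the negative log of the molar antagonist concentration that doubles the agonist concentration needed for the original response. Measured in the δ bioassay, the electrically stimulated mouse vas deferens twitch preparation. n = 5–6.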

The term pKi denotes the negative decadic logarithm of the Ki, by convention in mol/L. A low value points to a large Ki. As usually defined, the pIC50 is the negative decadic logarithm of the IC50, by convention in mol/L. Read a low pIC50 as a high IC50.

The structures appear in SMILES notation. pIC50, pKi: −log10 of the molar value.

Mu-type opioid receptor (Cavia porcellus, UniProt P97266), sequence (P97266 whole entry): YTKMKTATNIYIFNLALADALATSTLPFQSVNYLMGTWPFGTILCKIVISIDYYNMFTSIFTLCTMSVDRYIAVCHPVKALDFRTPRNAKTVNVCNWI
Delta-type opioid receptor (Rattus norvegicus, UniProt P33533), sequence (P33533 whole entry): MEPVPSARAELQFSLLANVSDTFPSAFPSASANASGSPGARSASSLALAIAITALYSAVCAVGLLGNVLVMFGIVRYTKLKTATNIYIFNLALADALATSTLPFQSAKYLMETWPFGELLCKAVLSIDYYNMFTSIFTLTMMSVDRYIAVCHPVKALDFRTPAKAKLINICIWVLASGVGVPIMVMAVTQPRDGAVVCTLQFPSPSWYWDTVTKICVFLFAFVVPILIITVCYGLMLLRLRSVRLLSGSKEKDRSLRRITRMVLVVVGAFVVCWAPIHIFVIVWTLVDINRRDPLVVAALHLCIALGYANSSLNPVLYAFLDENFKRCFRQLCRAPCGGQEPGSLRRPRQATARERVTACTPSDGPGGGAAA
Opioid receptors; mu & delta (Rattus norvegicus), sequence (P33533 whole entry, looked up): as the sequence (P33533 whole entry) above
Opioid receptors; mu & delta (Rattus norvegicus), sequence (P33535 whole entry, looked up): as the sequence (P33535 whole entry) above

With `Cc1cc(O)cc(C)c1C[C@H](N)C(=O)NCCCCNC(=O)[C@H](N)Cc1ccc(O)cc1`, the Ratio in test [1] was 349. The values for the pKi in test [2] and in test [3] were 6.88 and 9.42, respectively. For the same compound, the pIC50 in test [4] is 6.59; in test [5] it was less than 5.00. For the same compound, the Kb in test [6] was 5010 nM.

With `Cc1cc(O)cc(C)c1C[C@@H](N)C(=O)NCCNC(=O)[C@@H](N)Cc1c(C)cc(O)cc1C`, the Ratio in test [1] was 81. The pKi in test [2] was 6.94; in test [3], 8.84. The values for the pIC50 in test [4] and in test [5] were 5.55 and less than 5.00, respectively. Moreover, the Kb in test [6] was 3160 nM.

Regarding `Cc1cc(O)cc(C)c1C[C@@H](N)C(=O)NCCCCCCCCNC(=O)[C@@H](N)Cc1c(C)cc(O)cc1C`, the Ratio in test [1] turned out to be 78. Moreover, the negative logarithm of the Ki (pKi) in test [2] is 7.83; in test [3], 9.72. In addition, the pIC50 was 7.27 in test [4] and less than 5.00 in test [5]. In addition, in test [6], the Kb was 398 nM.

For `Cc1cc(O)cc(C)c1C[C@H](N)C(=O)NCCCCNC(=O)[C@H](N)Cc1ccccc1`, in test [1], the Ratio is 119. For the same compound, the pKi is 7.21 in test [2] and 9.28 in test [3]. The pIC50 in test [4] was 6.74; in test [5], less than 5.00. Moreover, the Kb in test [6] is 3160 nM.

For `N[C@H](Cc1ccc(O)cc1)C(=O)NCCCCCCCCNC(=O)[C@@H](N)Cc1ccc(O)cc1`, the pKi was 5.21 in test [2] and 6.40 in test [3].

As to `N[C@H](Cc1ccc(O)cc1)C(=O)NCCNC(=O)[C@@H](N)Cc1ccc(O)cc1`, the Ratio in test [1] came to 13. Also, the pKi in test [2] is 5.08; in test [3], 6.19.

In the case of `N[C@H](Cc1ccc(O)cc1)C(=O)NCCCCNC(=O)[C@@H](N)Cc1ccc(O)cc1`, the Ratio in test [1] came to 21. The values for the pKi in test [2] and in test [3] were 5.19 and 6.51, respectively.

On to `Cc1cc(O)cc(C)c1C[C@@H](N)C(=O)NCCCCCCNC(=O)[C@@H](N)Cc1c(C)cc(O)cc1C`, for which, in test [1], the Ratio worked out at 870. Moreover, the pKi in test [2] was 7.34; in test [3], 10.28. Moreover, the pIC50 in test [4] is 8.51; in test [5] it was less than 5.00. Also, the Kb in test [6] was 794 nM.

`N[C@H](Cc1ccc(O)cc1)C(=O)NCCCCCCNC(=O)[C@@H](N)Cc1ccc(O)cc1`: the Ratio in test [1] was 53. Further, the pKi in test [2] is 4.66; in test [3], 6.39.

As to `Cc1cc(O)cc(C)c1C[C@@H](N)C(=O)NCCCCNC(=O)[C@@H](N)Cc1c(C)cc(O)cc1C`, in test [1], the Ratio came out at 1300. The pKi in test [2] is 7.27; in test [3], 10.39. The pIC50 in test [4] is 8.27; in test [5], less than 5.00. The Kb in test [6] is 1580 nM.

In the case of `N[C@H](Cc1ccccc1)C(=O)NCCCCNC(=O)[C@@H](N)Cc1ccccc1`, the Ratio in test [1] stood at 30. The results for the pKi in test [2] and in test [3] were 4.34 and 5.82, respectively.
